Reference: PMC13022283 (Scientific Reports, 2026)
Entries after “also recorded” stand apart in the source; their conditions may differ.

What was measured:
h-NTPDase3 = biological target: T1, h-NTPDase3 (Homo sapiens, UniProt O75355); experiment: h-NTPDase activity assay; assay type: biochemical; details: for inhibition at 100 µM: read-out: % Inhibition h-NTPDase3
T1 sequence (O75355 1-529): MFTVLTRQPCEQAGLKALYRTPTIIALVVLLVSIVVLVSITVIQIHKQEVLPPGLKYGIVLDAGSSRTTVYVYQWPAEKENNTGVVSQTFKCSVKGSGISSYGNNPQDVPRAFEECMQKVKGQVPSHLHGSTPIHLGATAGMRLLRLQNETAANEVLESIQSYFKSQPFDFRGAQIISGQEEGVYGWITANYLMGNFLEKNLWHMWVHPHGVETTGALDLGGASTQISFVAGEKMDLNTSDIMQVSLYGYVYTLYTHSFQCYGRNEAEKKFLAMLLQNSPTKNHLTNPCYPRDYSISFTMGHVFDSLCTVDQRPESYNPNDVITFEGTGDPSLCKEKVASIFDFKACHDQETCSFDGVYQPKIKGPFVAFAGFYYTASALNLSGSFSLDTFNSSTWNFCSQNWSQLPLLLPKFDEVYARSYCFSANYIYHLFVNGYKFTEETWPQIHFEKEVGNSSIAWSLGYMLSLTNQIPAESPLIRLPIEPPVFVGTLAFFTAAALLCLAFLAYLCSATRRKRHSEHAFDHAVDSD
Method in brief: (§1)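 Human NTPDase1, -2, -3 or -8 came from COS-7 cells transfected with plasmids via Lipofectamine, harvested at 44–48 h, sonicated and cleared of nuclei, with protein measured by Bradford. Enzyme per well was 12, 37, 43 or 63 ng respectively. Compound (0.1 mM final) was pre-incubated 10 min at 37 °C in 50 mM Tris–HCl, 5 mM CaCl2, pH 7.4. The reaction was started with ATP (100 µM), run 15 min, and stopped with malachite green; Pi was read at 630 nm.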

h-NTPDase1 = biological target: T2, h-NTPDase1 (Homo sapiens, UniProt P49961); experiment: h-NTPDase activity assay; assay type: biochemical; details: for inhibition at 100 µM: read-out: % Inhibition h-NTPDase1
T2 sequence (P49961 1-510): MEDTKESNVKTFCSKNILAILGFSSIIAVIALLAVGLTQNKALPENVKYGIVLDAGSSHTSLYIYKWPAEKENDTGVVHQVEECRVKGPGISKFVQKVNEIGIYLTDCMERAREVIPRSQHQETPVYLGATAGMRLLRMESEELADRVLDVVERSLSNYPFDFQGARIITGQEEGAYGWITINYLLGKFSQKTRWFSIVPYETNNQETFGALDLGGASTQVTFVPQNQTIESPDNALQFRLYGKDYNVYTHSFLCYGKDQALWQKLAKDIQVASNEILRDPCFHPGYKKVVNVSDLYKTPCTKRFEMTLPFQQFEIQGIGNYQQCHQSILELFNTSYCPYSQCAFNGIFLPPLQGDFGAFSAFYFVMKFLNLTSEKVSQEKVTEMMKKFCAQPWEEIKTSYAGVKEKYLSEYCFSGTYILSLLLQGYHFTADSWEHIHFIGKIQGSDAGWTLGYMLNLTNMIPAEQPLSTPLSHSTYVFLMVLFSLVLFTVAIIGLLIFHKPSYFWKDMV

[1] = test system: A549 human lung carcinoma cells; experiment: Fluorescence microscopy of treated cells; assay type: cell-based; details: A549, 10 μM, 24 h incubation
h-NTPDases = experiment: h-NTPDase activity assay, all four isoenzymes; assay type: biochemical, human
Method in brief: as §1

[2] = test system: MCF-7 breast cancer cells; experiment: MTT assay; assay type: cell-based, human; details: MCF-7, 100 μM, 24 h, 100 µM

Row | SMILES | IC50 (h-NTPDase3) | inhibition at 100 µM (h-NTPDase3) | IC50 (h-NTPDase1) | inhibition at 100 µM (h-NTPDase1) | activity against all four h-NTPDase isoenzymes (h-NTPDases) | cytotoxicity seen in bright-field images [1] | % Viability [2]
1 | O=C(NCc1ccc(F)cc1)c1ccc2ncccc2c1 [Compound 4b, N-(4-fluorobenzyl)quinoline-6-carboxamide] | 350 ± 170 nM | 67.8% | 3460 ± 490 nM | 68.9% |  |  | 
2 | Cc1ccc(CNC(=O)c2ccc3ncccc3c2)cc1 [Compound 4c, N-(4-methylbenzyl)quinoline-6-carboxamide] | 670 ± 270 nM | 78.4% | 6130 ± 640 nM | 57.7% |  |  | 
3 | O=C(Nc1c(F)cccc1F)c1ccc2ncccc2c1 [Compound 4d, N-(2,6 difluorophenyl)quinoline-6-carboxamide] | 820 ± 70 nM | 58.4% |  | 76.1% |  | no signs of cytotoxicity | 

Second part, led by results:

Row | IC50 (h-NTPDase3) | inhibition at 100 µM (h-NTPDase3) | IC50 (h-NTPDase1) | inhibition at 100 µM (h-NTPDase1) | activity against all four h-NTPDase isoenzymes (h-NTPDases) | SMILES | cytotoxicity seen in bright-field images [1] | % Viability [2]
4 |  | 40.2% |  | 32.6% | poor activity; also recorded: inactive | O=C(Nc1ccc(F)cc1F)c1ccc2ncccc2c1 [Compound 4e, N-(2,4 difluorophenyl)quinoline-6-carboxamide] |  | 
5 | 320 ± 50 nM | 81.7% | 610 ± 90 nM | 58.5% |  | O=C(Nc1ccccn1)c1ccc2ncccc2c1 [Compound 4g, N-(pyridin-2-yl)quinoline-6-carboxamide] |  | 
6 | 880 ± 290 nM | 85% |  | 18.4% |  | O=C(Nc1ccccc1I)c1ccc2ncccc2c1 [Compound 4h, N-(2-iodophenyl)quinoline-6-carboxamide] |  | 
7 |  | 38.5% |  | 33.8% | poor activity | O=C(Nc1ccc(I)cc1)c1ccc2ncccc2c1 [Compound 4k, N-(4-Iodophenyl)quinoline-6-carboxamide] |  | 43.1%
8 |  | 36.1% |  | 32.4% | poor activity | Cc1ccc(F)cc1NC(=O)c1ccc2ncccc2c1 [Compound 4l, N-(5-fluoro 2-methylphenyl)quinoline-6-carboxamide] |  | 
